# According to ChEMBL document CHEMBL1139026, “Lipolanthionine peptides act as inhibitors of TLR2-mediated IL-8 secretion. Synthesis and structure-activity relationships” (J Med Chem, 2006):
# Calls of active or inactive are those of the source. The calls are words filed in the database; no cut-off is given here. Residues, ends and D or L forms follow the SMILES beside them. *: point of attachment. X5 = CCCCCCCCCCCCCCCCCCCC(=O)N[C@@H](C*)C(=O)NCCCCCCCCCCCCCCCC; X2 = CCCCCCCCCCCCCCCCCC(=O)N[C@@H](C*)C(=O)NCCCCCCCCCCCCCCCC; X6 = CCCCCCCCCCCCCC(=O)N[C@@H](C*)C(=O)NCCCCCCCCCCCC; X3 = CCCCCCCCCCCCCC(=O)N[C@@H](C*)C(=O)NCCCCCCCCCC; X4 = CCCCCCCCCCCCCC(=O)N[C@@H](C*)C(=O)NCCCCCCCC; X7 = CCCCCCCCCCCCCC(=O)N[C@@H](C*)C(=O)NCCCCCC; Arachidoyl = CCCCCCCCCCCCCCCCCCCC(=O)*; Stearoyl = CCCCCCCCCCCCCCCCCC(=O)*; Myristoyl = CCCCCCCCCCCCCC(=O)*
# What was measured:
# Format in all cases: functional, cell-based
# Toll-like receptor 2 [1] = target: T1, Toll-like receptor 2 (Homo sapiens, UniProt O60603); experiment: Inhibition of TLR2-mediated IL-8 secretion in THP-1 cells
# T1 sequence (O60603 whole entry): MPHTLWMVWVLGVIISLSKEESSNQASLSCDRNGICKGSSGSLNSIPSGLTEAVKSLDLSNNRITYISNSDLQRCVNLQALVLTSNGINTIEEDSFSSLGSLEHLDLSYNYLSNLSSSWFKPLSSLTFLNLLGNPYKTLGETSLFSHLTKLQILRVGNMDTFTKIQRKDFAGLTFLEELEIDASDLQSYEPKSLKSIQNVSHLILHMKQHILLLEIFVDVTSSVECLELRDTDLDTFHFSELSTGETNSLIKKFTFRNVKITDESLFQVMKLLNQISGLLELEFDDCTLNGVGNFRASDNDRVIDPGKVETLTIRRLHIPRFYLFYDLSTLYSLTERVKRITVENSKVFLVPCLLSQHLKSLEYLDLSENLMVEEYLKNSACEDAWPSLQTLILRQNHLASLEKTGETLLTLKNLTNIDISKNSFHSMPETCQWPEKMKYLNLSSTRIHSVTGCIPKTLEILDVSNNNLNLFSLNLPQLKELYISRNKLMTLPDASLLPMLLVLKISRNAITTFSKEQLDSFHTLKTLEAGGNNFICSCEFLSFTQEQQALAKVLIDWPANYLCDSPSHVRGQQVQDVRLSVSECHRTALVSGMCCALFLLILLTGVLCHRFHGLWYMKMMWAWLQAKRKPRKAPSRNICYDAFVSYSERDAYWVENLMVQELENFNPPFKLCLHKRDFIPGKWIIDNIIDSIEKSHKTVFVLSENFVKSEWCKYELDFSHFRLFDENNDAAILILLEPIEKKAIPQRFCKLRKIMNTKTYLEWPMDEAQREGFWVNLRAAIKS
# Summary of the method: (§1)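 THP-1 cells, 4 × 10⁴ per well in RPMI 1640/10% FCS, were preincubated with peptides (0.78–25 µM, from 10 mM DMSO stocks) for 10 min at 37 °C. Pam3Cys-SK4-OH (50 nM) was then added for 5 h at 37 °C. IL-8 in cell-free supernatants was measured by matched-pair ELISA against DMSO-matched agonist controls. Triplicates, SD shown.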
# THP-1 = experiment: Cytotoxicity against THP1 cells by MTT assay
# Summary of the method: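 THP-1 cells (RPMI 1640 with 10% FCS, 37 °C, 5% CO2) were exposed to lipolanthionine peptides plus Pam3Cys-SK4-OH (50 nM) for 5 h. After part of the supernatant was removed for ELISA, MTT (1 mg/mL) was added for 4 h. Formazan was dissolved in 10% SDS in 10 mM HCl. A570 was read relative to untreated control cells.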
# Toll-like receptor 2 [2] = target: T1, Toll-like receptor 2; experiment: Inhibition of TLR2 agonist Pam3Cys-Ser-(Lys)4-OH-mediated IL8 secretion in THP1 cells; parameters: scale not given: the % may be the effect or the level left; settings: for Activity: THP-1; summary of the method: as §1
# Toll-like receptor 2 [3] = target: T1, Toll-like receptor 2; experiment: Inhibition of TLR2 agonist Pam3Cys-Ser-(Lys)4-OH-mediated IL8 secretion in THP1 cells at 25 uM; settings: THP-1
# Summary of the method: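 THP-1 cells, 4 × 10⁴ per well, were preincubated for 10 min at 37 °C with peptide at a single 25 µM concentration (from 10 mM DMSO stock), with or without Pam3Cys-SK4-OH (50 nM), then incubated 5 h at 37 °C. IL-8 was measured by ELISA in cell-free supernatants and expressed relative to agonist plus equal-solvent control. Triplicates, SD.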
Structure (SMILES),Activity (Toll-like receptor 2 [1]),Activity (THP-1),Activity (Toll-like receptor 2 [2]),Activity (Toll-like receptor 2 [3]),IC50 (Toll-like receptor 2 [2]) [µM]
CCCCCCCCCCCCCC(=O)N[C@@H](CSC[C@@H](NC(=O)CCCCCCCCCCCCC)C(=O)N[C@@H](CO)C(=O)N[C@@H](CCCCN)C(=O)N[C@@H](CCCCN)C(=O)N[C@@H](CCCCN)C(=O)N[C@@H](CCCCN)C(N)=O)C(=O)O,Active,inactive,inactive,–,–
CCCCCCCCCCCCCCCCNC(=O)[C@H](CSC[C@H](NC(=O)CCCCCCCCCCC)C(=O)N[C@@H](CO)C(=O)N[C@@H](CCCCN)C(=O)N[C@@H](CCCCN)C(=O)N[C@@H](CCCCN)C(=O)N[C@@H](CCCCN)C(N)=O)NC(=O)CCCCCCCCCCC,Active,inactive,–,Active,–
CCCCCCCCCCCCCCCC(=O)O [PALMITIC ACID],–,–,68%,–,5
CCCCCCCCCCCCCC(=O)N[C@@H](CSC[C@H](NC(=O)CCCCCCCCCCCCC)C(=O)N[C@@H](CO)C(=O)N[C@@H](CCCCN)C(=O)N[C@@H](CCCCN)C(=O)N[C@@H](CCCCN)C(=O)N[C@@H](CCCCN)C(N)=O)C(=O)O,Active,inactive,inactive,–,–
CCCCCCCCCCCCCC(=O)N[C@@H](CSC[C@H](NC(=O)CCCCCCCCCCCCC)C(=O)N[C@@H](CO)C(=O)N[C@@H](CCCCN)C(=O)N[C@@H](CCCCN)C(=O)N[C@@H](CCCCN)C(=O)N[C@@H](CCCCN)C(N)=O)C(=O)NCCCCCC (Myristoyl-C(X7)SKKKK-NH2),–,inactive,–,–,–
CCCCCCCCCCCCCCCCNC(=O)[C@H](CSC[C@H](NC(=O)CCCCCCCCCCCCC)C(=O)N[C@@H](CO)C(=O)N[C@@H](CCCCN)C(=O)N[C@@H](CCCCN)C(=O)N[C@@H](CCCCN)C(=O)N[C@@H](CCCCN)C(N)=O)NC(=O)CCCCCCCCCCCCC,Active,inactive,–,Active,–
CCCCCCCCCCCCCCCCNC(=O)[C@H](CSC[C@H](NC(=O)CCCCCCCCC)C(=O)N[C@@H](CO)C(=O)N[C@@H](CCCCN)C(=O)N[C@@H](CCCCN)C(=O)N[C@@H](CCCCN)C(=O)N[C@@H](CCCCN)C(N)=O)NC(=O)CCCCCCCCC,Active,inactive,–,–,–
CCCCCCCCCCCCCCCCNC(=O)[C@H](CSC[C@H](NC(=O)CCCCCCC)C(=O)N[C@@H](CO)C(=O)N[C@@H](CCCCN)C(=O)N[C@@H](CCCCN)C(=O)N[C@@H](CCCCN)C(=O)N[C@@H](CCCCN)C(N)=O)NC(=O)CCCCCCC,Active,inactive,–,–,–
CCCCCCCCCCCCCC(=O)N[C@@H](CSC[C@H](NC(=O)CCCCCCCCCCCCC)C(=O)N[C@@H](CO)C(=O)N[C@@H](CCCCN)C(=O)N[C@@H](CCCCN)C(=O)N[C@@H](CCCCN)C(=O)N[C@@H](CCCCN)C(N)=O)C(=O)NCCCCCCCC (Myristoyl-C(X4)SKKKK-NH2),Active,inactive,–,–,–
CCCCCCCCCCCCCCCCNC(=O)[C@H](CS(=O)(=O)C[C@H](NC(=O)CCCCCCCCCCCCCCC)C(=O)N[C@@H](CO)C(=O)N[C@@H](CCCCN)C(=O)N[C@@H](CCCCN)C(=O)N[C@@H](CCCCN)C(=O)N[C@@H](CCCCN)C(N)=O)NC(=O)CCCCCCCCCCCCCCC,Active,inactive,–,–,–
CCCCCCCCCCCCCCCCCCNC(=O)[C@H](CSC[C@H](NC(=O)CCCCCCCCCCCCC)C(=O)N[C@@H](CO)C(=O)N[C@@H](CCCCN)C(=O)N[C@@H](CCCCN)C(=O)N[C@@H](CCCCN)C(=O)N[C@@H](CCCCN)C(N)=O)NC(=O)CCCCCCCCCCCCC,Active,inactive,–,–,–
CCCCCCCCCCCCCC(=O)N[C@@H](CSC[C@H](NC(=O)CCCCCCCCCCCCC)C(=O)N[C@@H](CO)C(=O)N[C@@H](CCCCN)C(=O)N[C@@H](CCCCN)C(=O)N[C@@H](CCCCN)C(=O)N[C@@H](CCCCN)C(N)=O)C(=O)NCCCCCCCCCC (Myristoyl-C(X3)SKKKK-NH2),Active,inactive,–,–,–
CCCCCCCCCCCCCCCCCC(=O)N[C@@H](CSC[C@H](NC(=O)CCCCCCCCCCCCCCCCC)C(=O)N[C@@H](CO)C(=O)N[C@@H](CCCCN)C(=O)N[C@@H](CCCCN)C(=O)N[C@@H](CCCCN)C(=O)N[C@@H](CCCCN)C(N)=O)C(=O)NCCCCCCCCCCCCCCCC (Stearoyl-C(X2)SKKKK-NH2),Active,inactive,–,–,–
CCCCCCCCCCCCCC(=O)N[C@H](CSC[C@@H](NC(=O)CCCCCCCCCCCCC)C(=O)N[C@@H](CO)C(=O)N[C@@H](CCCCN)C(=O)N[C@@H](CCCCN)C(=O)N[C@@H](CCCCN)C(=O)N[C@@H](CCCCN)C(N)=O)C(=O)O,Active,inactive,inactive,–,–
CCCCCCCCCCCCCCCCNC(=O)[C@H](CSC[C@H](NC(=O)CCCCC)C(=O)N[C@@H](CO)C(=O)N[C@@H](CCCCN)C(=O)N[C@@H](CCCCN)C(=O)N[C@@H](CCCCN)C(=O)N[C@@H](CCCCN)C(N)=O)NC(=O)CCCCC,Active,inactive,–,–,–
CCCCCCCCCCCCCCCCNC(=O)[C@@H](CSC[C@H](NC(=O)CCCCCCCCCCCCC)C(=O)N[C@@H](CO)C(=O)N[C@@H](CCCCN)C(=O)N[C@@H](CCCCN)C(=O)N[C@@H](CCCCN)C(=O)N[C@@H](CCCCN)C(N)=O)NC(=O)CCCCCCCCCCCCC,Active,inactive,–,–,–
CCCCCCCCCCCCCCNC(=O)[C@H](CSC[C@H](NC(=O)CCCCCCCCCCCCC)C(=O)N[C@@H](CO)C(=O)N[C@@H](CCCCN)C(=O)N[C@@H](CCCCN)C(=O)N[C@@H](CCCCN)C(=O)N[C@@H](CCCCN)C(N)=O)NC(=O)CCCCCCCCCCCCC,Active,inactive,–,–,–
CCCCCCCCCCCCCC(=O)N[C@@H](CSC[C@H](NC(=O)CCCCCCCCCCCCC)C(=O)N[C@@H](CO)C(=O)N[C@@H](CCCCN)C(=O)N[C@@H](CCCCN)C(=O)N[C@@H](CCCCN)C(=O)N[C@@H](CCCCN)C(N)=O)C(=O)NCCCCCCCCCCCC (Myristoyl-C(X6)SKKKK-NH2),Active,inactive,–,–,–
CCCCCCCCCCCCCCCCNC(=O)[C@H](C[S+]([O-])C[C@H](NC(=O)CCCCCCCCCCCCCCC)C(=O)N[C@@H](CO)C(=O)N[C@@H](CCCCN)C(=O)N[C@@H](CCCCN)C(=O)N[C@@H](CCCCN)C(=O)N[C@@H](CCCCN)C(N)=O)NC(=O)CCCCCCCCCCCCCCC (some centres undefined),Active,inactive,–,–,–
CCCCCCCCCCCCCCCCNC(=O)[C@H](CSC[C@H](NC(=O)CCCCCCCCCCCCCCC)C(=O)N[C@@H](CO)C(=O)N[C@@H](CCCCN)C(=O)N[C@@H](CCCCN)C(=O)N[C@@H](CCCCN)C(=O)N[C@@H](CCCCN)C(N)=O)NC(=O)CCCCCCCCCCCCCCC,Active,inactive,–,Active,–
CCCCCCCCCCCCCCCCNC(=O)[C@@H](CSC[C@@H](NC(=O)CCCCCCCCCCCCC)C(=O)N[C@@H](CO)C(=O)N[C@@H](CCCCN)C(=O)N[C@@H](CCCCN)C(=O)N[C@@H](CCCCN)C(=O)N[C@@H](CCCCN)C(N)=O)NC(=O)CCCCCCCCCCCCC,Active,inactive,–,–,–
CCCCCCCCCCCCCC(=O)N[C@@H](CSC[C@@H](NC(=O)CCCCCCCCCCCCC)C(=O)O)C(=O)N[C@@H](CO)C(=O)N[C@@H](CCCCN)C(=O)N[C@@H](CCCCN)C(=O)N[C@@H](CCCCN)C(=O)N[C@@H](CCCCN)C(N)=O,Active,inactive,inactive,–,–
CCCCCCCCCCCCCCCCNC(=O)[C@H](CSC[C@@H](NC(=O)CCCCCCCCCCCCC)C(=O)N[C@@H](CO)C(=O)N[C@@H](CCCCN)C(=O)N[C@@H](CCCCN)C(=O)N[C@@H](CCCCN)C(=O)N[C@@H](CCCCN)C(N)=O)NC(=O)CCCCCCCCCCCCC,Active,inactive,–,–,–
CCCCCCCCCCCCCCCCCCCC(=O)N[C@@H](CSC[C@H](NC(=O)CCCCCCCCCCCCCCCCCCC)C(=O)N[C@@H](CO)C(=O)N[C@@H](CCCCN)C(=O)N[C@@H](CCCCN)C(=O)N[C@@H](CCCCN)C(=O)N[C@@H](CCCCN)C(N)=O)C(=O)NCCCCCCCCCCCCCCCC (Arachidoyl-C(X5)SKKKK-NH2),Active,inactive,–,–,–
